# Assay results published in ChEMBL document CHEMBL4145611, “Discovery of Marinoquinolines as Potent and Fast-Acting Plasmodium falciparum Inhibitors with in Vivo Activity” (J Med Chem, 2018).
# pEC50: −log10 of the molar value.
# Tests used:
# HepG2 = assay: Cytotoxicity against human HepG2 cells assessed as reduction in cell viability after 24 hrs by MTT assay; type: cell-based; conditions: HepG2, 24 h
# How it was run: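 HepG2 cells in RPMI-1640 with 10% heat-inactivated serum, seeded 5×10^3 per well, allowed to adhere 18 h at 37 °C, then exposed to compound (400–6.2 µM) for 24 h at 37 °C, 5% CO2. MTT (5 mg/mL) for 3 h, formazan dissolved in DMSO, absorbance 570 nm with 630 nm background; viability as percent of untreated control.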
# Plasmodium falciparum [1] = assay: Plasmodicidal activity against Plasmodium falciparum 3D7A infected in erythrocytes assessed as parasite survival at 10 times IC50 pre-incubated for 24 hrs followed by compound washout and measured after 24 hrs by […] incorporation assay (reference value: 100%); type: functional
# Plasmodium falciparum [2] = assay: Plasmodicidal activity against Plasmodium falciparum 3D7A infected in erythrocytes assessed as parasite survival at 10 times IC50 pre-incubated for 48 hrs followed by compound washout and measured after 24 hrs by […] incorporation assay (reference value: 100%); type: functional
# Plasmodium berghei [3] = assay: Antiplasmodial activity against Plasmodium berghei NK65 infected in Swiss mouse assessed as reduction in parasitemia at 20 mg/kg, po administered via gavage for 3 consecutive days post infection measured on day 5 post infection relative to control; type: functional; set-up: scale not given: the % may be the effect or the level left
# How it was run: (§1)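 P. berghei NK65 suppressive test: adult Swiss outbred mice (20±2 g) inoculated ip with 1×10^5 infected red cells, randomized to groups, dosed daily for three days by oral gavage or ip injection with test compound at 50 mg/kg in 3% (v/v) DMSO; CQ 20 mg/kg and vehicle groups in parallel. Giemsa-stained tail-blood smears on days 5, 7, 9; inhibition = [(C−T)/C]×100 versus untreated control.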
# Plasmodium berghei [4] = assay: Antiplasmodial activity against Plasmodium berghei NK65 infected in Swiss mouse assessed as reduction in parasitemia at 20 mg/kg, ip administered for 3 consecutive days post infection measured on day 5 post infection relative to control; type: functional; set-up: scale not given: the % may be the effect or the level left; how it was run: as §1
# Plasmodium berghei [5] = assay: Antiplasmodial activity against Plasmodium berghei NK65 infected in Swiss mouse assessed as reduction in parasitemia at 20 mg/kg, po administered via gavage for 3 consecutive days post infection measured on day 7 post infection relative to control; type: functional; set-up: scale not given: the % may be the effect or the level left; how it was run: as §1
# Plasmodium berghei [6] = assay: Antiplasmodial activity against Plasmodium berghei NK65 infected in Swiss mouse assessed as reduction in parasitemia at 20 mg/kg, ip administered for 3 consecutive days post infection measured on day 7 post infection relative to control; type: functional; set-up: scale not given: the % may be the effect or the level left; how it was run: as §1
# Plasmodium berghei [7] = assay: Antiplasmodial activity against Plasmodium berghei NK65 infected in Swiss mouse assessed as reduction in parasitemia at 20 mg/kg, po administered via gavage for 3 consecutive days post infection measured on day 9 post infection relative to control; type: functional; set-up: scale not given: the % may be the effect or the level left; how it was run: as §1
# Plasmodium berghei [8] = assay: Antiplasmodial activity against Plasmodium berghei NK65 infected in Swiss mouse assessed as reduction in parasitemia at 20 mg/kg, ip administered for 3 consecutive days post infection measured on day 9 post infection relative to control; type: functional; set-up: scale not given: the % may be the effect or the level left; how it was run: as §1
# Plasmodium berghei [9] = assay: Antiplasmodial activity against Plasmodium berghei NK65 infected in Swiss mouse assessed as assessed as mouse survival at 20 mg/kg, ip administered for 3 consecutive days post infection measured on day 9 post infection (reference value: 19 +/- 5 days); type: functional
# Plasmodium berghei [10] = assay: Antiplasmodial activity against Plasmodium berghei NK65 infected in Swiss mouse assessed as assessed as mouse survival at 20 mg/kg, po administered via gavage for 3 consecutive days post infection measured on day 9 post infection (reference value: 19 +/- 5 days); type: functional
SMILES,pEC50 (HepG2),Survival (Plasmodium falciparum [1]),Survival (Plasmodium falciparum [2]),Activity (Plasmodium berghei [3]),Activity (Plasmodium berghei [4]),Activity (Plasmodium berghei [5]),Activity (Plasmodium berghei [6]),Activity (Plasmodium berghei [7]),Activity (Plasmodium berghei [8]),Survival (Plasmodium berghei [9]),Survival (Plasmodium berghei [10])
CCN(CC)CCCC(C)Nc1ccnc2cc(Cl)ccc12 (stereo not drawn) [CHLOROQUINE],3.42,16%,8%,100%,100%,100%,100%,100%,100%,>30 days,>30 days
C[C@H]1[C@H](OC(=O)CCC(=O)O)O[C@@H]2O[C@@]3(C)CC[C@H]4[C@H](C)CC[C@@H]1[C@@]24OO3 [ARTESUNATE],–,14%,5%,–,–,–,–,–,–,–,–
